According to ChEMBL document CHEMBL3425481, “Design, synthesis and anticancer activity of matrine-1H-1,2,3-triazole-chalcone conjugates” (Bioorg Med Chem Lett, 2015):
Calls of active or inactive are those of the source. The rule behind the calls is not given here.

Experiments:
A549 [1] = experiment: Antitumor activity against human A549 cells xenografted in Balb/ca-nu mouse assessed as tumor growth inhibition at 10 mg/kg, iv dosed every 3 days for total of 7 dosing rounds measured on day 16 after treatment; type: functional; details: read-out: TGI
Method in brief: (§1)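 A549 xenograft in mice, dosed by tail vein injection every 3 days; vehicle saline plus 0.2% Tween 80. n = 8 per treatment group, 6 in the vehicle group. Mean ± SE.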

A549 [2] = experiment: Antitumor activity against human A549 cells xenografted in Balb/ca-nu mouse assessed as tumor growth inhibition at 2.5 mg/kg, iv dosed every 3 days for total of 7 dosing rounds measured on day 12 after treatment; type: functional; details: read-out: TGI; method in brief: as §1
A549 [3] = experiment: Antitumor activity against human A549 cells xenografted in Balb/ca-nu mouse assessed as tumor growth inhibition at 2.5 mg/kg, iv dosed every 3 days for total of 7 dosing rounds measured on day 10 after treatment; type: functional; details: read-out: TGI; method in brief: as §1
A549 [4] = experiment: Antitumor activity against human A549 cells xenografted in Balb/ca-nu mouse assessed as tumor growth inhibition at 5 mg/kg, iv dosed every 3 days for total of 7 dosing rounds measured on day 14 after treatment; type: functional; details: read-out: TGI; method in brief: as §1
A549 [5] = experiment: Induction of apoptosis in human A549 cells assessed as necrosis cells level at 0.5 times antiproliferative IC50 incubated for 24 hrs by Annexin V-FITC/propidium iodide double staining based flow cytometry (reference value: 0.042%); type: functional
A549 [6] = experiment: Antitumor activity against human A549 cells xenografted in Balb/ca-nu mouse assessed as tumor growth inhibition at 10 mg/kg, iv dosed every 3 days for total of 7 dosing rounds measured on day 20 after treatment; type: functional; details: read-out: TGI; method in brief: as §1
A549 [7] = experiment: Induction of apoptosis in human A549 cells assessed as necrosis cells level at IC50 incubated for 24 hrs by Annexin V-FITC/propidium iodide double staining based flow cytometry (reference value: 0.042%); type: functional
A549 [8] = experiment: Induction of apoptosis in human A549 cells assessed as early apoptosis cells level at IC50 incubated for 24 hrs by Annexin V-FITC/propidium iodide double staining based flow cytometry (reference value: 0.116%); type: functional
[9] = Antiproliferative activity against human Bel7402 cells assessed as inhibition of cell proliferation incubated for 48 hrs by CCK8 assay; type: functional, cell-based; details: Bel-7402, 48 h
Method in brief: (§2)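 Human A549 lung, Hela cervical, Bel-7402 hepatocellular and MCF-7 breast cancer cells, plus mouse embryo fibroblast NIH3T3, tested for anti-proliferative activity by CCK-8 assay. For the matrine combination tests, the chalcone and matrine were used at a 1:1 molar ratio; values given as IC50.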

A549 [10] = experiment: Induction of apoptosis in human A549 cells assessed as necrosis cells level at 2 times antiproliferative IC50 incubated for 24 hrs by Annexin V-FITC/propidium iodide double staining based flow cytometry (reference value: 0.042%); type: functional
A549 [11] = experiment: Antitumor activity against human A549 cells xenografted in Balb/ca-nu mouse assessed as tumor growth inhibition at 5 mg/kg, iv dosed every 3 days for total of 7 dosing rounds measured on day 18 after treatment; type: functional; details: read-out: TGI; method in brief: as §1
A549 [12] = experiment: Antitumor activity against human A549 cells xenografted in Balb/ca-nu mouse assessed as tumor growth inhibition at 5 mg/kg, iv dosed every 3 days for total of 7 dosing rounds measured on day 12 after treatment; type: functional; details: read-out: TGI; method in brief: as §1
HeLa = experiment: Antiproliferative activity against human HeLa cells assessed as inhibition of cell proliferation incubated for 48 hrs by CCK8 assay; type: functional, cell-based; method in brief: as §2
A549 [13] = experiment: Induction of apoptosis in human A549 cells assessed as early apoptosis cells level at 2 times antiproliferative IC50 incubated for 24 hrs by Annexin V-FITC/propidium iodide double staining based flow cytometry (reference value: 0.116%); type: functional
Mus musculus = experiment: Toxicity in human A549 cells xenografted Balb/ca-nu mouse assessed as effect on body weight at 2.5 to 10 mg/kg, iv dosed every 3 days for total of 7 dosing rounds measured on day 10 to day 20 after treatment; type: organism-based; design: dose 2.5-10 mg/kg, route intravenous; details: in vivo, 72 h; method in brief: as §1
A549 [14] = experiment: Antitumor activity against human A549 cells xenografted in Balb/ca-nu mouse assessed as tumor growth inhibition at 2.5 mg/kg, iv dosed every 3 days for total of 7 dosing rounds measured on day 14 after treatment; type: functional; details: read-out: TGI; method in brief: as §1
A549 [15] = experiment: Induction of apoptosis in human A549 cells assessed as viable cells level at 2 times antiproliferative IC50 incubated for 24 hrs by Annexin V-FITC/propidium iodide double staining based flow cytometry (reference value: 99.7%); type: functional
A549 [16] = experiment: Antitumor activity against human A549 cells xenografted in Balb/ca-nu mouse assessed as tumor growth inhibition at 10 mg/kg, iv dosed every 3 days for total of 7 dosing rounds measured on day 14 after treatment; type: functional; details: read-out: TGI; method in brief: as §1
A549 [17] = experiment: Antitumor activity against human A549 cells xenografted in Balb/ca-nu mouse assessed as tumor growth inhibition at 5 mg/kg, iv dosed every 3 days for total of 7 dosing rounds measured on day 10 after treatment; type: functional; details: read-out: TGI; method in brief: as §1
A549 [18] = experiment: Antitumor activity against human A549 cells xenografted in Balb/ca-nu mouse assessed as tumor growth inhibition at 5 mg/kg, iv dosed every 3 days for total of 7 dosing rounds measured on day 16 after treatment; type: functional; details: read-out: TGI; method in brief: as §1
A549 [19] = experiment: Antitumor activity against human A549 cells xenografted in Balb/ca-nu mouse assessed as tumor growth inhibition at 2.5 mg/kg, iv dosed every 3 days for total of 7 dosing rounds measured on day 20 after treatment; type: functional; details: read-out: TGI; method in brief: as §1
A549 [20] = experiment: Antitumor activity against human A549 cells xenografted in Balb/ca-nu mouse assessed as tumor growth inhibition at 2.5 to 10 mg/kg, iv dosed every 3 days for total of 7 dosing rounds measured after 20 days post dose; type: functional, organism-based; method in brief: as §1
A549 [21] = experiment: Induction of apoptosis in human A549 cells assessed as viable cells level at IC50 incubated for 24 hrs by Annexin V-FITC/propidium iodide double staining based flow cytometry (reference value: 99.7%); type: functional
A549 [22] = experiment: Induction of apoptosis in human A549 cells assessed as late apoptosis cells level at 2 times antiproliferative IC50 incubated for 24 hrs by Annexin V-FITC/propidium iodide double staining based flow cytometry (reference value: 0.127%); type: functional
A549 [23] = experiment: Antitumor activity against human A549 cells xenografted in Balb/ca-nu mouse assessed as tumor growth inhibition at 10 mg/kg, iv dosed every 3 days for total of 7 dosing rounds measured on day 8 after treatment; type: functional, organism-based; design: dose 10 mg/kg; method in brief: as §1
[24] = Antiproliferative activity against mouse NIH/3T3 cells assessed as inhibition of cell proliferation incubated for 48 hrs by CCK8 assay; type: cell-based; details: NIH3T3, 48 h; method in brief: as §2
A549 [25] = experiment: Antitumor activity against human A549 cells xenografted in Balb/ca-nu mouse assessed as tumor growth inhibition at 10 mg/kg, iv dosed every 3 days for total of 7 dosing rounds measured on day 12 after treatment; type: functional; details: read-out: TGI; method in brief: as §1
A549 [26] = experiment: Antitumor activity against human A549 cells xenografted in Balb/ca-nu mouse assessed as tumor growth inhibition at 10 mg/kg, iv dosed every 3 days for total of 7 dosing rounds measured on day 18 after treatment; type: functional; details: read-out: TGI; method in brief: as §1
A549 [27] = experiment: Induction of apoptosis in human A549 cells assessed as late apoptosis cells level at IC50 incubated for 24 hrs by Annexin V-FITC/propidium iodide double staining based flow cytometry (reference value: 0.127%); type: functional
A549 [28] = experiment: Antitumor activity against human A549 cells xenografted in Balb/ca-nu mouse assessed as tumor growth inhibition at 10 mg/kg, iv dosed every 3 days for total of 7 dosing rounds measured on day 10 after treatment; type: functional; details: read-out: TGI; method in brief: as §1

O=C(/C=C/c1cccc(Cl)c1)c1ccc(OCc2cn([C@H]3CC(=O)N4C[C@@H]5CCCN6CCC[C@@H]([C@H]56)[C@H]4C3)nn2)cc1O
inhibition in vivo at 10 mg/kg (A549 [1]): 83.7%
inhibition in vivo at 2.5 mg/kg (A549 [2]): 12.2%
inhibition in vivo at 2.5 mg/kg (A549 [3]): 5.4%
inhibition in vivo at 5 mg/kg (A549 [4]): 45.9%
Activity (A549 [5]): 5.99%
inhibition in vivo at 10 mg/kg (A549 [6]): 89.6%
Activity (A549 [7]): 4.95%
Activity (A549 [8]): 31.1%
IC50 [9]: 5.6 µM
Activity (A549 [10]): 2.57%
inhibition in vivo at 5 mg/kg (A549 [11]): 60.5%
inhibition in vivo at 5 mg/kg (A549 [12]): 34.8%
IC50 (HeLa): 7.31 µM
Activity (A549 [13]): 34.2%
Activity (Mus musculus): Non-toxic
inhibition in vivo at 2.5 mg/kg (A549 [14]): 23.3%
Activity (A549 [15]): 30.1%
inhibition in vivo at 10 mg/kg (A549 [16]): 78.8%
inhibition in vivo at 5 mg/kg (A549 [17]): 29%
inhibition in vivo at 5 mg/kg (A549 [18]): 54.9%
inhibition in vivo at 2.5 mg/kg (A549 [19]): 43.9%
TGI (A549 [20]): Dose-dependent effect
Activity (A549 [21]): 47.7%
Activity (A549 [22]): 33.1%
TGI (A549 [23]): Active
IC50 [24]: 39.2 µM
inhibition in vivo at 10 mg/kg (A549 [25]): 70.9%
inhibition in vivo at 10 mg/kg (A549 [26]): 86.9%
Activity (A549 [27]): 16.2%
inhibition in vivo at 10 mg/kg (A549 [28]): 60.5%
